Assay results reported in ChEMBL document CHEMBL1132260, “Antitumor agents. 194. Synthesis and biological evaluations of 4-beta-mono-, -di-, and -trisubstituted aniline-4'-O-demethyl-podophyllotoxin and related compounds with improved pharmacological profiles” (J Med Chem, 1999).

Columns and labels:
MCF7 = assay: The compound was tested for tumor cell growth inhibitory activity against human breast cancer (MCF-7) cell line.; format: functional; settings: MCF7, read-out: ED50
Outline: (§1)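 For the SRB growth assay, cells were grown in RPMI-1640 with 10% FBS and kanamycin at 37 °C under 5% CO2. Drug exposure was 3 days, with DMSO ≤2% final. Absorbance was read at 562 nm. ED50 (50% absorbance reduction vs untreated) was interpolated from dose–response data. Tests were run in triplicate.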

KB [1] = assay: Cellular protein-DNA complex breaking activity against KB cells labeled with tritiated thymidine.; format: functional, Homo sapiens
Outline: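 KB cells were labelled overnight with tritiated thymidine, chased 2 h, then exposed in triplicate to test agent for 1 h. Protein–DNA complexes were read as potassium-SDS precipitable radioactivity and expressed as fold over untreated control.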

CAKI-1 = assay: The compound was tested for tumor cell growth inhibitory activity against human renal cancer(CAKI-1) cell line; format: functional; settings: CAKI-1, read-out: ED50; outline: as §1
HCT-8 = assay: The compound was tested for tumor cell growth inhibitory activity against human ileocecal carcinoma (HCT-8) cell line; format: functional; settings: HCT-8, read-out: ED50; outline: as §1
[2] = biological target: T1, DNA topoisomerase II (Homo sapiens) (UniProt P11388+Q02880); assay: The compound was tested for inhibitory activity against human DNA topoisomerase-2.; format: protein assay
Outline: (§2)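 Human topoisomerase II (p170 isoform, 0.25 U) was assayed by P4 DNA unknotting. The buffer was 50 mM Tris-HCl pH 7.5, 100 mM KCl, 10 mM MgCl2, 0.5 mM DTT, 0.5 mM EDTA and 1 mM ATP, with BSA. Reactions ran 1 h at 37 °C, were stopped with SDS-sucrose, then run on 0.7% agarose and stained with ethidium bromide. Inhibition was scored by eye. IC100 is the concentration giving complete inhibition.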

[3] = The compound was tested for cytotoxic activity against KB cell line by clonogenic cell survival assay.; format: cell-based; settings: human, KB cells; read-out: LD50 (the source's name)
Outline: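 KB cells were exposed to a range of concentrations for 3 h, then replated. Colony formation and plating efficiency were counted. LD50 (50% fall in plating efficiency vs untreated control) was read graphically. There were three independent experiments.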

KB [4] = assay: The compound was tested for tumor cell growth inhibitory activity against human etoposide (KB-7d) cell line.; format: functional; settings: read-out: ED50 (the source's name); outline: as §1
A549 = assay: The compound was tested for tumor cell growth inhibitory activity against human lung carcinoma (A549) cell line.; format: functional; settings: A549, read-out: ED50; outline: as §1
[5] = biological target: T1, DNA topoisomerase II (Homo sapiens); assay: The compound was tested for inhibitory activity against human DNA topoisomerase II; format: protein assay; outline: as §2
KB [6] = assay: The compound was tested for tumor cell growth inhibitory activity against human KB-vin20c cell line resistant to vincristine; format: functional; settings: read-out: ED50 (the source's name); outline: as §1
KB [7] = assay: The compound was tested for tumor cell growth inhibitory activity against human KB-7d cell line resistant to etoposide; format: functional; settings: read-out: ED50 (the source's name); outline: as §1
Mus musculus [8] = assay: The compound was tested for antitumor activity against (P388/0) Leukemia cells in mice. with a dosage of 40.0 mg/Kg/dose. activity is expressed as %ILS.; format: functional; settings: Leukemia cell
Outline: (§3)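 The P388/0 leukaemia was implanted ip in female CD2F1 mice. Treatment was iv on a Q4D×3 schedule, injected at 0.1 cm³/10 g body weight. Agents were given in saline or in 10% DMSO/35% PEG 300/5% Tween 80/50% D5W, against a saline control. Median day of death, %ILS and net log change in tumour burden (at end of treatment) were recorded. The work was done at a contract lab.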

Mus musculus [9] = assay: The compound was tested for antitumor activity against (P388/0) Leukemia cells in mice. with a dosage of 10.0 mg/Kg/dose. activity is expressed as median day of death.; format: functional, Leukemia cell; outline: as §3
Mus musculus [10] = assay: The compound was tested for antitumor activity against Subcutaneous Mammary Tumor MCF-7 cells. with a dosage of 27.0 mg/Kg/dose. activity is expressed as days to tumor doubling.; format: functional, MCF7
Outline: (§4)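 MCF-7 human mammary tumour cells were implanted sc in female athymic nude mice. Dosing was iv on a Q4D×3 schedule at 0.1 cm³/10 g body weight, using saline or a DMSO/PEG 300/Tween 80/D5W vehicle, with a saline control. The endpoint was days to tumour doubling.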

Mus musculus [11] = assay: The compound was tested for antitumor activity against (P388/0) Leukemia cells in mice. with a dosage of 27.0 mg/Kg/dose. activity is expressed as median day of death.; format: functional, Leukemia cell; outline: as §3
Mus musculus [12] = assay: The compound was tested for antitumor activity against (P388/0) Leukemia cells in mice. with a dosage of 27.0 mg/Kg/dose. activity is expressed as net log change in tumor burden.; format: functional, Leukemia cell; outline: as §3
Mus musculus [13] = assay: The compound was tested for antitumor activity against (P388/0) Leukemia cells in mice. with a dosage of 27.0 mg/kg/dose. activity is expressed as %ILS.; format: functional; settings: Leukemia cell; outline: as §3
Mus musculus [14] = assay: The compound was tested for antitumor activity against (P388/0) Leukemia cells in mice. with a dosage of 10.0 mg/Kg/dose. activity is expressed as %ILS.; format: functional; settings: Leukemia cell; outline: as §3
Mus musculus [15] = assay: The compound was tested for antitumor activity against (P388/0) Leukemia cells in mice. with a dosage of 40.0 mg/Kg/dose; format: functional, Leukemia cell; outline: as §3
Mus musculus [16] = assay: The compound was tested for antitumor activity against (P388/0) Leukemia cells in mice. with a dosage of 40.0 mg/Kg/dose. activity is expressed as net log change in tumor burden.; format: functional, Leukemia cell; outline: as §3
Mus musculus [17] = assay: The compound was tested for antitumor activity against (P388/0) Leukemia cells in mice. with a dosage of 10.0 mg/Kg/dose. activity is expressed as net log change in tumor burden.; format: functional, Leukemia cell; outline: as §3
Mus musculus [18] = assay: The compound was tested for antitumor activity against Subcutaneous Mammary Tumor MCF-7 cells. with a dosage of 40.0 mg/Kg/dose. activity is expressed as days to tumor doubling.; format: functional, MCF7; outline: as §4

Structure (SMILES)	EC50 (MCF7)	Complex formation (KB [1])	EC50 (CAKI-1)	EC50 (HCT-8)	IC100 [2]	CC50 [3]	EC50 (KB [4])	EC50 (A549)	IC100 [5]	EC50 (KB [6])	EC50 (KB [7])	also measured
COc1ccc(N[C@@H]2c3cc4c(cc3[C@@H](c3cc(OC)c(O)c(OC)c3)[C@H]3C(=O)OC[C@@H]32)OCO4)c([N+](=O)[O-])c1	2.5 µM	15%	0.63 µM	2 µM	> 100 µM	> 20 µM	740 µM	1.7 µM	–	–	–	–
COc1cc([C@@H]2c3cc4c(cc3[C@@H](Nc3ccc(-c5nc6ccccc6[nH]5)cc3)[C@H]3COC(=O)[C@H]23)OCO4)cc(OC)c1O	0.85 µM	128%	0.35 µM	0.63 µM	–	0.2 µM	–	0.23 µM	10 µM	1.4 µM	450 µM	–
COc1cc([C@@H]2c3cc4c(cc3[C@@H](Nc3ccc([N+](=O)[O-])cc3)[C@H]3COC(=O)[C@H]23)OCO4)cc(OC)c1O	28.5 µM	122%	1.5 µM	8.5 µM	10 µM	1 µM	–	–	–	–	–	–
COc1cc([C@@H]2c3cc4c(cc3[C@@H](Nc3cc([N+](=O)[O-])cc([N+](=O)[O-])c3)[C@H]3COC(=O)[C@H]23)OCO4)cc(OC)c1O	> 5 µM	20%	10 µM	26 µM	> 100 µM	–	17500 µM	> 40 µM	–	–	–	–
COc1cc([C@@H]2c3cc4c(cc3[C@@H](Nc3nc5ccccc5[nH]3)[C@H]3COC(=O)[C@H]23)OCO4)cc(OC)c1O	–	58%	17.5 µM	3.3 µM	–	–	–	3.5 µM	100 µM	1000 µM	0.9 µM	–
COc1ccc([N+](=O)[O-])cc1N[C@@H]1c2cc3c(cc2[C@@H](c2cc(OC)c(O)c(OC)c2)[C@H]2C(=O)OC[C@@H]21)OCO3	2.4 µM	12%	2.5 µM	4.8 µM	> 100 µM	> 20 µM	1800 µM	2.25 µM	–	–	–	–
COc1cc([N+](=O)[O-])ccc1N[C@@H]1c2cc3c(cc2[C@@H](c2cc(OC)c(O)c(OC)c2)[C@H]2C(=O)OC[C@@H]21)OCO3	5 µM	83%	1.1 µM	> 10 µM	> 100 µM	> 20 µM	4000 µM	0.63 µM	–	–	–	–
COc1cc([C@@H]2c3cc4c(cc3[C@@H](Nc3ccc(NC(=O)C56CCC(C)(C(=O)O5)C6(C)C)cc3)[C@H]3COC(=O)[C@H]23)OCO4)cc(OC)c1O (stereo partly drawn)	> 5 µM	88%	> 1.25 µM	20 µM	10 µM	–	5600 µM	2.2 µM	–	–	–	–
COc1cc([C@@H]2c3cc4c(cc3[C@H](Nc3cc([N+](=O)[O-])cc([N+](=O)[O-])c3)[C@H]3COC(=O)[C@H]23)OCO4)cc(OC)c1O	2.5 µM	8%	> 10 µM	> 5 µM	> 100 µM	–	7600 µM	> 5 µM	–	–	–	–
COc1cc([N+](=O)[O-])c(OC)cc1N[C@@H]1c2cc3c(cc2[C@@H](c2cc(OC)c(O)c(OC)c2)[C@H]2C(=O)OC[C@@H]21)OCO3	–	4.4%	45 µM	> 50 µM	–	–	–	21.5 µM	> 100 µM	20 µM	37 µM	–
COc1cc(N[C@@H]2c3cc4c(cc3[C@@H](c3cc(OC)c(O)c(OC)c3)[C@H]3C(=O)OC[C@@H]32)OCO4)c(C)cc1[N+](=O)[O-]	–	3.5%	> 50 µM	> 50 µM	–	–	–	> 50 µM	> 100 µM	–	–	–
COc1cc([C@@H]2c3cc4c(cc3[C@@H](O[C@@H]3O[C@@H]5CO[C@@H](C)O[C@H]5[C@H](O)[C@H]3O)[C@H]3COC(=O)[C@H]23)OCO4)cc(OC)c1O [ETOPOSIDE]	> 5 µM	100%	2.2 µM	> 5 µM	–	20 µM	–	1.95 µM	–	30.6 µM	23.8 µM	ILS at 40 mg/kg/day (Mus musculus [8]): 160%; Day of death (Mus musculus [9]): 19; Days to tumor doubling (Mus musculus [10]): 18.5; Day of death (Mus musculus [11]): 23; Net log change in tumor burden (Mus musculus [12]): -3.4; ILS at 27 mg/kg/day (Mus musculus [13]): 130%; ILS at 10 mg/kg/day (Mus musculus [14]): 90%; Day of death (Mus musculus [15]): 26; Net log change in tumor burden (Mus musculus [16]): -5.5; Net log change in tumor burden (Mus musculus [17]): -0.7; Days to tumor doubling (Mus musculus [18]): >24.1
